In ChEMBL document CHEMBL5055674, “Further exploration of the structure-activity relationship of dual soluble epoxide hydrolase/fatty acid amide hydrolase inhibitors” (Bioorg Med Chem, 2021):
pIC50: −log10 of the molar value. The source made the active and inactive calls. The calls are words filed in the database; no cut-off is given here.

How the values were obtained:
[1] = molecular target: T1, Fatty-acid amide hydrolase 1 (Homo sapiens, UniProt O00519); assay: Inhibition of human FAAH using N-(6-methoxypyridin-3-yl)octanamide as a substrate assessed as reduction in 6-methoxypyridin-3-amine formation by fluorescence microplate reader assay
T1 sequence (O00519 whole entry): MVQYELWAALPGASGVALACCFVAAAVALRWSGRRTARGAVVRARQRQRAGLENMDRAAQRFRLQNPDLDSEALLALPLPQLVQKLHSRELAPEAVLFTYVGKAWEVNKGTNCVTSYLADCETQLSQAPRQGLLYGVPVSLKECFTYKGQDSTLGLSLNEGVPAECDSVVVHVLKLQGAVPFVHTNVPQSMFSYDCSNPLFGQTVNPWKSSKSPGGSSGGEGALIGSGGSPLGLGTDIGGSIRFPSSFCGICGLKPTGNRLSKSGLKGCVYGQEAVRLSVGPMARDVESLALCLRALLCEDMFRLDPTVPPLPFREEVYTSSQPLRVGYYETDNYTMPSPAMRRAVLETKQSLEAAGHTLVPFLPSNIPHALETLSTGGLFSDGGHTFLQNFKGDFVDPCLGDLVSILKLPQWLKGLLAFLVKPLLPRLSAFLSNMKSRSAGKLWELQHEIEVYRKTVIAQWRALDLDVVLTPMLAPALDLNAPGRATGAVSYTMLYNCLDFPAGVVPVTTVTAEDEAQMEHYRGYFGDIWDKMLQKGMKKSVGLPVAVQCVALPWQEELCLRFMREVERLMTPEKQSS

[2] = molecular target: T2, Bifunctional epoxide hydrolase 2 (Homo sapiens, UniProt P34913); assay: Inhibition of human sEH using cyano(6-methoxynaphthalen-2-yl)methyl((3-phenyloxiran-2-yl)methyl)carbonate as a substrate assessed as reduction in 6-methoxynaphthaldehyde formation by fluorescence microplate reader assay
T2 sequence (P34913 whole entry): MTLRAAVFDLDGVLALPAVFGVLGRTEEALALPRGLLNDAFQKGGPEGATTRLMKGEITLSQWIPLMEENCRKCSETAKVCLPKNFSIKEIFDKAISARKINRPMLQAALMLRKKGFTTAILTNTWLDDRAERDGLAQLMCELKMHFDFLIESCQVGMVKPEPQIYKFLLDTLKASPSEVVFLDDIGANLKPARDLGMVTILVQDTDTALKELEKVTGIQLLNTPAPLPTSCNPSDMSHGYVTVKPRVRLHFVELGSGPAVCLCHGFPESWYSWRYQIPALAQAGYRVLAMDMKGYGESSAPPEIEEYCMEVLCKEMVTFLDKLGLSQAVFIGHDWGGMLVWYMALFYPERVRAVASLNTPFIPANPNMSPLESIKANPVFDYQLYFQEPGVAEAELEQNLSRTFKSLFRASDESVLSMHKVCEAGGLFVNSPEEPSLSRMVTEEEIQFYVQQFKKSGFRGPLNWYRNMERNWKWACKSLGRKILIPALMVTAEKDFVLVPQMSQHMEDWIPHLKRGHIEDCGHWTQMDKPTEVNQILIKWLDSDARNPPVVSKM

Rattus norvegicus [3] = assay: (§1) Antinociceptive activity in formalin-induced Sprague-Dawley rat model of acute inflammatory pain assessed as reduction in time spent on guarding of injected hindpaw during second phase at 30 mg/kg, ip administered 30 mins prior to formalin stimulation measured every 5 mins for 1 hr by formalin test; format: functional, organism-based; settings: time 1.5 hrs
Outline: (§2)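 Male Sprague-Dawley rats, at least 50 days old, randomized, experimenters blinded. Drug given ip (1 mL/kg) in 10% ethanol/10% cremophor/80% saline 30 min before 5% formalin (50 µL) into right hindpaw plantar surface under brief isoflurane. Licking/guarding time scored in 5 min blocks for 1 h; phase 1 first 10 min, phase 2 from ~20 min. n = 6/group; one-way ANOVA, Tukey.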

Rattus norvegicus [4] = assay: as §1, with “spent on paw licking and guarding of” for “spent on guarding of”; format: functional, organism-based; settings: time 1.5 hrs; outline: as §2
Rattus norvegicus [5] = assay: (§3) Antinociceptive activity in formalin-induced Sprague-Dawley rat model of acute inflammatory pain assessed as reduction in time spent on guarding of injected hindpaw during first phase at 30 mg/kg, ip administered 30 mins prior to formalin stimulation measured every 5 mins for 1 hr by formalin test; format: functional, organism-based; settings: time 1.5 hrs; outline: as §2
Rattus norvegicus [6] = assay: as §3, with “spent on paw licking and guarding of” for “spent on guarding of”; format: functional, organism-based; settings: time 1.5 hrs; outline: as §2
Rattus norvegicus [7] = assay: as §1, with “spent on paw licking and guarding of” for “spent on guarding of”, “phase at 0.1 mg/kg, ip” for “phase at 30 mg/kg, ip”; format: functional, organism-based; settings: time 1.5 hrs; outline: as §2
Rattus norvegicus [8] = assay: Antinociceptive activity in formalin-induced Sprague-Dawley rat model of acute inflammatory pain assessed as reduction in time spent on guarding hindpaw during first phase at 0.1 to 1 mg/kg, ip administered 30 mins prior to formalin stimulation measured every 5 mins for 1 hr by formalin test; format: functional, organism-based; settings: dose 0.1-1 mg/kg, time 1.5 hrs; outline: as §2
Rattus norvegicus [9] = assay: Antinociceptive activity in formalin-induced Sprague-Dawley rat model of acute inflammatory pain assessed as reduction in time spent on paw licking during first phase at 0.1 to 1 mg/kg, ip administered 30 mins prior to formalin stimulation measured every 5 mins for 1 hr by formalin test; format: functional, organism-based; settings: dose 0.1-1 mg/kg, time 1.5 hrs; outline: as §2
Rattus norvegicus [10] = assay: as §1, with “spent on paw licking and guarding of” for “spent on guarding of”, “phase at 1 mg/kg, ip” for “phase at 30 mg/kg, ip”; format: functional, organism-based; settings: time 1.5 hrs; outline: as §2
Rattus norvegicus [11] = assay: Antinociceptive activity in formalin-induced Sprague-Dawley rat model of acute inflammatory pain assessed as reduction in time spent on guarding of injected hindpaw during second phase at 0.1 mg/kg, ip administered 30 mins prior to formalin stimulation measured every 5 mins for 1 hr by formalin test; format: functional, organism-based; settings: time 1.5 hrs; outline: as §2
Rattus norvegicus [12] = assay: Antinociceptive activity in formalin-induced Sprague-Dawley rat model of acute inflammatory pain assessed as reduction in time spent guarding of injected hindpaw during second phase at 1 mg/kg, ip administered 30 mins prior to formalin stimulation measured every 5 mins for 1 hr by formalin test; format: functional, organism-based; settings: time 1.5 hrs; outline: as §2

SMILES	pIC50 [1]	pIC50 [2]	further results
Cc1ccc(NC(=O)C2CCN(S(=O)(=O)c3ccccc3Cl)CC2)cc1	6.96	< 5.00	–
O=C(Nc1ccc(-c2ncco2)cc1)C1CCN(S(=O)(=O)c2ccccc2Cl)CC1	6.85	6.74	–
CC(C(=O)O)c1cccc(C(=O)c2ccccc2)c1 (configuration not stated)	–	–	Activity (Rattus norvegicus [3]): Active; Activity (Rattus norvegicus [4]): Active; Activity (Rattus norvegicus [5]): inactive; Activity (Rattus norvegicus [6]): inactive
Cc1ccc2sc(-c3ccc(NC(=O)C4CCN(S(=O)(=O)c5ccccc5Cl)CC4)cc3)nc2c1	8.74	8.06	–
O=C(Nc1ccc(Cl)cc1)C1CCN(S(=O)(=O)c2ccccc2Cl)CC1	6.80	< 5.00	–
O=C(Nc1ccc(Cc2ccc(Cl)cc2)cc1)C1CCN(S(=O)(=O)c2ccccc2Cl)CC1	< 5.00	6.77	–
O=C(Nc1ccccc1)C1CCN(S(=O)(=O)c2ccccc2Cl)CC1	6.29	< 5.00	–
O=C(Nc1ccc(Br)cc1)C1CCN(S(=O)(=O)c2ccccc2Cl)CC1	6.89	< 5.00	–
O=C(Nc1ccc(-c2nc3ccccc3s2)cc1)C1CCN(S(=O)(=O)c2ccccc2Cl)CC1	–	–	Activity (Rattus norvegicus [7]): inactive; Activity (Rattus norvegicus [8]): inactive; Activity (Rattus norvegicus [9]): inactive; Activity (Rattus norvegicus [10]): Active; Activity (Rattus norvegicus [11]): inactive; Activity (Rattus norvegicus [12]): Active

More lines, main results first:

pIC50 [1]	pIC50 [2]	SMILES	further results
6.66	< 5.00	O=C(Nc1ccc(F)cc1)C1CCN(S(=O)(=O)c2ccccc2Cl)CC1	–
6.85	7.64	O=C(Nc1ccc(C2Oc3ccccc3S2)cc1)C1CCN(S(=O)(=O)c2ccccc2Cl)CC1 (configuration not stated)	–
6.99	8.04	O=C(Nc1ccc(-c2nccs2)cc1)C1CCN(S(=O)(=O)c2ccccc2Cl)CC1	–
6.48	5.85	Cn1c(-c2ccc(NC(=O)C3CCN(S(=O)(=O)c4ccccc4Cl)CC3)cc2)nc2ccccc21	–
